CHRM5 antagonist: CHRM5 antagonism in calcium assay. CHO-hM5 cells, Fluo-8 calcium fluorescence, ACh EC80. inhibition, % at 3 µM. 360,000 tested, 0.59% active;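 active = inhibition above a per-plate cutoff, the mean of that plate's test compounds plus 3 SD, cut at about 27% in these data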;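 also: 0% = acetylcholine EC80 with DMSO and 100% = DMSO without agonist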
Target sequence (P08912 whole entry, looked up): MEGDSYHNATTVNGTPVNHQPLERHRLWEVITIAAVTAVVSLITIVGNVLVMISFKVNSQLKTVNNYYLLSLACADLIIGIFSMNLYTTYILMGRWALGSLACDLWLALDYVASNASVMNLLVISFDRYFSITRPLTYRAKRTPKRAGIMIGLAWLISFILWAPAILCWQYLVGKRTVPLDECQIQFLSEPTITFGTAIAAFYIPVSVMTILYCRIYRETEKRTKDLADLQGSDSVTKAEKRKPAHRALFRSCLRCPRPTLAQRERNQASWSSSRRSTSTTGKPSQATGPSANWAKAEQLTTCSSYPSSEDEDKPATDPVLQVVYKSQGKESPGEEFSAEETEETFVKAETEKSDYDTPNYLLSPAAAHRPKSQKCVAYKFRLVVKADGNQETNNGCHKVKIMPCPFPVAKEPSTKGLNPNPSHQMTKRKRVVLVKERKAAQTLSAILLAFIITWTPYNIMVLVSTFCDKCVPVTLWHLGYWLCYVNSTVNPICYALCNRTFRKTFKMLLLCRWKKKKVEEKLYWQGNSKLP
M5 PAM: potentiates acetylcholine response at human M5 receptor | CHO-K1 hM5, Fluo-8 calcium, ACh EC20 PAM; 0% = ACh EC20, 100% = ACh EC100 | activation, % at 3 µM | AID 624038 | 360,000 tested, 0.3% active;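 active = activation above the run cutoff, the mean activation of all test compounds plus 3 SD, cut at about 18% in these data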
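Probe or stimulus: acetylcholine, EC20 level; Assay system: human M5 receptor in CHO-K1 cells; Schedule: compound preincubation 140 s before EC20 acetylcholine addition; Technique: intracellular calcium via Fluo-8 fluorescence; Dosing: single-point, 3 µM nominal; Read-out basis: percent activation from peak-over-basal fluorescence ratio, scaled EC20-to-EC100 acetylcholine; Repeats: one well per compound, no replicates.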
CHRM5 agonist: CHRM5 agonism in calcium assay; activation, % at 3 µM; P08912; AID 624037; CHO-K1 hM5 cells, Fluo-8 calcium fluorescence; 0% DMSO wells, 100% maximal acetylcholine response; 360,000 tested, 0.19% active;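 active = activation above the run's mean over test compounds plus 3 SD, cut at about 23% in these data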;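 also: signal is peak over basal fluorescence ratio across the kinetic read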
M4 PAM: potentiates acetylcholine response at human M4 receptor | P08173 | CHO-K1 hM4/Gqi5, Fluo-8 calcium fluorescence, ACh EC20; 0% = ACh EC20, 100% = maximal ACh | activation, % at 3 µM | 360,000 tested, 0.4% active;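 active = activation above its plate's cutoff, the mean activation of sample wells plus 3 SD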
CHRM4 antagonist: blocks acetylcholine activation of human M4 receptor; inhibition, % at 3 µM; P08173; CHO-hM4 cells, ACh EC80, Fluo-8 calcium fluorescence; 360,000 tested, 0.73% active;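 active = inhibition above its plate's cutoff, the mean inhibition of sample wells plus 3 SD, cut at about 27% in these data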;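 also: 0% = acetylcholine EC80 with DMSO and 100% = DMSO without agonist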
CHRM4 agonist: agonists of human muscarinic M4 receptor (CHRM4); P08173; CHO-K1 hM4/Gqi5, Fluo-8 calcium fluorescence; vehicle 0%, full acetylcholine response 100%; activation, % at 3 µM; 360,000 tested, 0.14% active;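 active = activation above the run mean over all test wells plus 3 SD, cut at about 32% in these data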;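 also: peak over basal fluorescence ratio per well then scaled between controls; 0% = DMSO wells and 100% = acetylcholine at EC100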
* hit, by the source's call. Most compounds without a hit are left out; they make up all but 1.9% or so of the library.

SMILES	CHRM5 antagonist	M5 PAM	CHRM5 agonist	M4 PAM	CHRM4 antagonist	CHRM4 agonist
CC(C)(C)CN1CCC(Oc2cccc(C(=O)N3CCNC(=O)C3(C)C)c2)CC1	31*	-10	-11	-14	24	1
CC1Cc2ccccc2N1S(=O)(=O)c1cnc[nH]1 (stereo unspecified)	-4	43*	5	7	-2	1
S=C1Cc2ccccc2N1	11	4	0	39*	23	0
c1ccc(CNc2nc(NCCc3ccncc3)c3sccc3n2)cc1	99*	-20	96*	-16	100*	155*
COc1ccc(C2=NOC(Cn3nc(C(=O)NCC4CC4)cc3-c3ccccc3)C2)cc1 (stereo unspecified)	26	-37	-4	-4	29*	23
CSCCC(NC(=O)OC(C)(C)C)C(=O)NC(CC(C)C)C(N)=O (stereo unspecified)	3	11	2	36*	3	3
CC(C)c1ccc(NC(=O)CCN2C(=O)[C@@H]3Cc4ccccc4CN3C2=O)cc1	-2	-2	0	2	-7	10
Cn1c(N)c(C(=O)CSc2nc3ccccc3c(=O)n2CCCN2CCOCC2)c(=O)n(C)c1=O	5	-10	-1	-3	-18	5
CCN(CC(=O)Nc1ccc(C(=O)Nc2ccc(OC)cc2)cc1)Cc1nc2ccccc2c(=O)[nH]1	-6	-3	1	-3	-17	0
Cc1sc2ncnc(NS(=O)(=O)c3ccc(Cl)cc3)c2c1C	9	4	3	6	-5	3
CCOC(=O)C1C(=O)NC(c2ccccc2)=NC1c1ccc(O)c(OC)c1 (stereo unspecified)	4	-6	-1	-5	8	1
Cc1ccc(S(=O)(=O)N2[C@@H](c3ccc(Cl)cc3)C(C(=O)O)=CC[C@H]2c2ccc(Cl)cc2)cc1	10	-14	-2	-4	4	3
C1CCN2CC3CC(CN4CCCC[C@@H]34)[C@H]2C1	2	-1	-1	-3	3	0
CC(=O)Nc1ccc(Nc2ncnc3c2cnn3-c2ccccc2)cc1	5	0	-1	21	28*	6
CC(C)CCCN1C(N(C)C)=NC[C@@H]1Cc1ccccc1	11	-2	-9	3	-6	1
CC(O)(C#CCN1CCCC1)c1ccccc1 (stereo unspecified)	18	-13	-7	-1	4	0
COc1ccc(-c2c(-c3ccc(OC)c(C)c3O)n[nH]c2C)cc1	-2	-5	1	-4	-6	-2
COC(=O)c1cc(CNC(=O)Cc2ccsc2)ccc1OC	10	-3	-2	-22	98*	-1
CCCCc1ccc(NC(=O)CSc2nc3ncccc3[nH]2)cc1	9	-10	5	-11	33*	21
Cc1nn(CC(=O)NCCN2CCCCC2C)c(=O)c2cc(-c3ccccc3)nn12 (stereo unspecified)	18	32*	-6	-5	-2	2
Cc1ccc(C(=O)Nc2ncc([N+](=O)[O-])s2)cc1	32*	-19	2	-6	5	15
O=C(NCc1ccccc1)c1ccc(C2SCC(=O)N2Cc2ccccc2)cc1 (stereo unspecified)	1	-23	-5	-19	34*	7
COc1ccccc1Oc1ncnc2c1cnn2-c1ccccc1	12	-4	-6	-4	-2	0
O=c1[nH]c(/C=C/c2ccc(Cl)cc2Cl)c([N+](=O)[O-])c(=O)[nH]1	5	0	-3	8	1	1
O=C(NCCCN1CCOCC1)c1ccc(Sc2ccc(F)cc2)c([N+](=O)[O-])c1	-7	-1	-6	-9	1	3
SMILES	CHRM5 antagonist	M5 PAM	CHRM5 agonist	M4 PAM	CHRM4 antagonist	CHRM4 agonist
CC(=O)N1c2ccc(C)cc2C(c2ccccc2)CC1C (stereo unspecified)	9	-4	-7	1	0	-2
O=C(Oc1cccc2cccnc12)c1ccc(N2C(=O)C3C4CCC(C4)C3C2=O)cc1 (stereo unspecified)	2	7	2	26*	10	1
Cc1ccc(NS(=O)(=O)c2c(C)[nH]c(C)c2C(=O)N2CCCCC2)cc1C	6	-4	-5	10	-14	2
CCN(CC)S(=O)(=O)c1ccc(N2CCN(C)CC2)c(NC(=O)CN2C(=O)NC3(CCCCC3)C2=O)c1	-7	8	-2	13	-18	0
Cc1nc(-c2ccc(S(=O)(=O)Nc3ccc(S(N)(=O)=O)cc3)cc2)co1	-16	21*	-1	14*	-8	1
CCc1c(C)nc2ncnn2c1NCCc1ccc(OC)c(OC)c1	13	-6	1	-2	-2	3
N#CCCN1CCCc2cc(N=Nc3ccc(C(F)(F)F)cc3)ccc21	-3	20*	-3	2	7	1
Cc1ccc(NC(=O)c2cccnc2)c([N+](=O)[O-])c1	6	-3	-1	0	-4	0
Cc1ccnc(N/C=C(\C#N)c2nc(-c3cccc(Br)c3)cs2)c1	21	-14	53*	-12	31*	135*
O=C(CSc1nc(O)cc(=O)[nH]1)N1CCOCC1	8	1	-2	-1	-8	-1
C[C@H](CO)N1C[C@H](C)[C@@H](CN(C)Cc2ccc(Oc3ccccc3)cc2)Oc2c(NC(=O)C3CC3)cccc2C1=O	0	-8	-2	-8	38*	11
CC(C)(C)n1cnc2cc(NCc3ccc(Br)cc3)ccc21	27*	-6	-4	-3	-1	3
CCc1nnc(NC(=O)c2cccnc2SC)s1	-4	11	2	2	-4	1
CCC1CCCCN1CCCNS(=O)(=O)c1ccc2c(c1)oc(=O)n2C (stereo unspecified)	14	-3	-3	-5	-1	0
CC(=O)c1c(C)[nH]c(C(=O)OCc2ccccc2)c1C	4	-10	1	-7	-6	6
Nc1nc2ccc(Cl)cc2cc1C(=O)NCCc1ccc(Cl)cc1Cl	13	-6	2	5	-4	4
COc1ccc(N2C(=O)CC3(CCCC3)CC2=O)cc1	-4	10	-5	21	-29	0
CCN(CC)CC#CC(O)(c1ccccc1)c1ccccc1	98*	-16	-11	-24	88*	0
OC(CCN1CCCCC1)(c1ccccc1)C1C[C@@H]2C=C[C@H]1C2 (stereo partly specified)	98*	-18	-1	-17	99*	1

Screens from PubChem BioAssay.
